Source: ChEMBL document CHEMBL5724801, “EUbOPEN Chemogenomics Library - Multiplex” (2024)
Several values for one entry are separate records, joined by “and”; a condition that tells them apart may be missing. Identical values can stand only once.

Tested on: Fibroblast
Test: Multiplex assay against human fibroblast
Format: toxicity, cell-based
Summary of the method: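 With compound added, live cells were imaged on a CQ1 microscope at 37°C and 5% CO2; staining with Hoechst33342, BioTracker Green Microtubule Cytoskeleton Dye, MitoTracker Red and Annexin V Alexa Fluor 680 had been done at seeding. The CellPathfinder machine-learning gating scheme split cells into Hoechst high-intensity objects or normal cells, normal cells into healthy, pyknosed or fragmented nuclei, and pyknosed cells into mitotic or apoptotic. The tubulin, mitochondrial-mass and membrane-permeability phenotypes are per cents of healthy-nucleus cells.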

[1] = 12 h, 1 µM, compound concentration 1 uM
[2] = 12 h, 10 µM, compound concentration 10 uM
[3] = 24 h, 1 µM, compound concentration 1 uM
[4] = 24 h, 10 µM, compound concentration 10 uM
[5] = 48 h, 1 µM, compound concentration 1 uM
[6] = 48 h, 10 µM, compound concentration 10 uM

In the case of `CSc1nc(NC2CCCC2)c([N+](=O)[O-])c(NC2CCCC2)n1` [GS-39783], the “Population Apoptotic (%)” value [1] is reported as 50% and 39%, the “Population Fragmented Nuclei (%)” value [1] is reported as 16% and 28% and the “Population Healthy Nuclei (%)” value [1] is reported as 66% and 46%. For the same molecule, the “Population Hoechst High Intensity Objects (%)” value [1] was 3% and 5%, the “Population Membrane Permeable-Phenotype (%)” value [1] was 2% and 10% and the “Population Mitochondria Different-Phenotype (%)” value [1] was 6% and 10%. For the same molecule, the “Population Mitotic Cells (%)” value [1] was 50% and 60%, the “Population Normal (%)” value [1] was 96% and 94% and the “Population Pyknosed Nuclei (%)” value [1] was 16% and 25%. For the same molecule, the “Population Tubulin-Different-Phenotype (%)” value [1] was 29% and 57%, the “Total Cell Count” value [1] was 137 and 135 and the “Population Apoptotic (%)” value [2] was 54% and 36%. The “Population Fragmented Nuclei (%)” value [2] was 16% and 25%, the “Population Healthy Nuclei (%)” value [2] was 62% and 52% and the “Population Hoechst High Intensity Objects (%)” value [2] was 5% and 6%. For the same molecule, the “Population Membrane Permeable-Phenotype (%)” value [2] was 0% and 4%, the “Population Mitotic Cells (%)” value [2] was 45% and 63% and the “Population Normal (%)” value [2] was 94% and 93%. The “Population Pyknosed Nuclei (%)” value [2] was 21%, the “Population Tubulin-Different-Phenotype (%)” value [2] was 39% and 70% and the “Total Cell Count” value [2] was 184 and 165. For the same molecule, the “Population Apoptotic (%)” value [3] was 30% and 32%, the “Population Fragmented Nuclei (%)” value [3] was 12% and 31% and the “Population Healthy Nuclei (%)” value [3] was 69% and 44%. The “Population Hoechst High Intensity Objects (%)” value [3] was 2%, the “Population Membrane Permeable-Phenotype (%)” value [3] was 3% and 10% and the “Population Mitochondria Different-Phenotype (%)” value [3] was 4% and 12%. The “Population Mitotic Cells (%)” value [3] was 69% and 67%, the “Population Normal (%)” value [3] was 97% and the “Population Pyknosed Nuclei (%)” value [3] was 17% and 23%. For the same molecule, the “Population Tubulin-Different-Phenotype (%)” value [3] was 27% and 60%, the “Total Cell Count” value [3] was 132 and 133 and the “Population Apoptotic (%)” value [4] was 58% and 36%. The “Population Fragmented Nuclei (%)” value [4] was 17% and 25%, the “Population Healthy Nuclei (%)” value [4] was 65% and 52% and the “Population Hoechst High Intensity Objects (%)” value [4] was 2% and 7%. The “Population Membrane Permeable-Phenotype (%)” value [4] was 0% and 6%, the “Population Mitochondria Different-Phenotype (%)” value [4] was 4% and 10% and the “Population Mitotic Cells (%)” value [4] was 41% and 63%. For the same molecule, the “Population Normal (%)” value [4] was 97% and 92%, the “Population Pyknosed Nuclei (%)” value [4] was 17% and 21% and the “Population Tubulin-Different-Phenotype (%)” value [4] was 33% and 57%. For the same molecule, the “Total Cell Count” value [4] was 172 and 164, the “Population Apoptotic (%)” value [5] was 70% and 33% and the “Population Fragmented Nuclei (%)” value [5] was 22% and 41%. For the same molecule, the “Population Healthy Nuclei (%)” value [5] was 69% and 44%, the “Population Hoechst High Intensity Objects (%)” value [5] was 4% and 3% and the “Population Mitochondria Different-Phenotype (%)” value [5] was 5% and 14%. The “Population Mitotic Cells (%)” value [5] was 30% and 66%, the “Population Normal (%)” value [5] was 95% and 96% and the “Population Pyknosed Nuclei (%)” value [5] was 7% and 14%. The “Population Tubulin-Different-Phenotype (%)” value [5] was 29% and 60%, the “Total Cell Count” value [5] was 134 and 129 and the “Population Apoptotic (%)” value [6] was 66% and 60%. The “Population Fragmented Nuclei (%)” value [6] was 19% and 40%, the “Population Healthy Nuclei (%)” value [6] was 65% and 46% and the “Population Hoechst High Intensity Objects (%)” value [6] was 2% and 6%. For the same molecule, the “Population Membrane Permeable-Phenotype (%)” value [6] was 1% and 6%, the “Population Mitochondria Different-Phenotype (%)” value [6] was 5% and 7% and the “Population Mitotic Cells (%)” value [6] was 33% and 40%. The “Population Normal (%)” value [6] was 97% and 93%, the “Population Pyknosed Nuclei (%)” value [6] was 14% and 13% and the “Population Tubulin-Different-Phenotype (%)” value [6] was 41% and 60%. For the same molecule, the “Total Cell Count” value [6] was 168 and 193.

`CC(C)c1noc(N2CCC(COc3ccc(-c4ccc(S(C)(=O)=O)cc4)nc3)CC2)n1` [GSK-1292263] was tested, and the “Population Apoptotic (%)” value [1] was 38% and 29%, the “Population Fragmented Nuclei (%)” value [1] was 14% and 18% and the “Population Healthy Nuclei (%)” value [1] was 74% and 50%. For the same molecule, the “Population Hoechst High Intensity Objects (%)” value [1] was 2% and 6%, the “Population Membrane Permeable-Phenotype (%)” value [1] was 0% and 4% and the “Population Mitochondria Different-Phenotype (%)” value [1] was 1% and 5%. The “Population Mitotic Cells (%)” value [1] was 61% and 70%, the “Population Normal (%)” value [1] was 97% and 93% and the “Population Pyknosed Nuclei (%)” value [1] was 11% and 31%. The “Population Tubulin-Different-Phenotype (%)” value [1] was 21% and 41%, the “Total Cell Count” value [1] was 189 and 149 and the “Population Apoptotic (%)” value [2] was 39% and 35%. The “Population Healthy Nuclei (%)” value [2] was 65% and 45%, the “Population Hoechst High Intensity Objects (%)” value [2] was 3% and 2% and the “Population Membrane Permeable-Phenotype (%)” value [2] was 1% and 6%. For the same molecule, the “Population Mitochondria Different-Phenotype (%)” value [2] was 5% and 10%, the “Population Mitotic Cells (%)” value [2] was 60% and 64% and the “Population Normal (%)” value [2] was 96% and 97%. The “Population Pyknosed Nuclei (%)” value [2] was 26% and 27%, the “Population Tubulin-Different-Phenotype (%)” value [2] was 39% and 61% and the “Total Cell Count” value [2] was 162 and 145. The “Population Apoptotic (%)” value [3] was 50% and 44%, the “Population Fragmented Nuclei (%)” value [3] was 9% and 20% and the “Population Healthy Nuclei (%)” value [3] was 78% and 53%. For the same molecule, the “Population Hoechst High Intensity Objects (%)” value [3] was 3% and 7%, the “Population Membrane Permeable-Phenotype (%)” value [3] was 1% and 4% and the “Population Mitochondria Different-Phenotype (%)” value [3] was 0% and 2%. For the same molecule, the “Population Mitotic Cells (%)” value [3] was 50% and 55%, the “Population Normal (%)” value [3] was 96% and 92% and the “Population Pyknosed Nuclei (%)” value [3] was 11% and 25%. For the same molecule, the “Population Tubulin-Different-Phenotype (%)” value [3] was 17% and 41%, the “Total Cell Count” value [3] was 182 and 142 and the “Population Apoptotic (%)” value [4] was 52% and 46%. The “Population Fragmented Nuclei (%)” value [4] was 12% and 21%, the “Population Healthy Nuclei (%)” value [4] was 67% and 55% and the “Population Hoechst High Intensity Objects (%)” value [4] was 2% and 3%. For the same molecule, the “Population Membrane Permeable-Phenotype (%)” value [4] was 1% and 10%, the “Population Mitochondria Different-Phenotype (%)” value [4] was 5% and 10% and the “Population Mitotic Cells (%)” value [4] was 47% and 53%. For the same molecule, the “Population Normal (%)” value [4] was 97% and 96%, the “Population Pyknosed Nuclei (%)” value [4] was 20% and 23% and the “Population Tubulin-Different-Phenotype (%)” value [4] was 50% and 56%. For the same molecule, the “Total Cell Count” value [4] was 168 and 123, the “Population Apoptotic (%)” value [5] was 66% and 54% and the “Population Fragmented Nuclei (%)” value [5] was 19% and 27%. The “Population Healthy Nuclei (%)” value [5] was 74% and 47%, the “Population Hoechst High Intensity Objects (%)” value [5] was 3% and 8% and the “Population Membrane Permeable-Phenotype (%)” value [5] was 0% and 13%. The “Population Mitochondria Different-Phenotype (%)” value [5] was 1% and 4%, the “Population Mitotic Cells (%)” value [5] was 33% and 45% and the “Population Normal (%)” value [5] was 96% and 91%. The “Population Tubulin-Different-Phenotype (%)” value [5] was 22% and 55%, the “Total Cell Count” value [5] was 193 and 156 and the “Population Apoptotic (%)” value [6] was 63% and 50%. For the same molecule, the “Population Fragmented Nuclei (%)” value [6] was 13% and 31%, the “Population Healthy Nuclei (%)” value [6] was 65% and 51% and the “Population Hoechst High Intensity Objects (%)” value [6] was 2% and 0%. The “Population Membrane Permeable-Phenotype (%)” value [6] was 0% and 9%, the “Population Mitochondria Different-Phenotype (%)” value [6] was 8% and 14% and the “Population Mitotic Cells (%)” value [6] was 36% and 50%. For the same molecule, the “Population Normal (%)” value [6] was 97% and 100%, the “Population Pyknosed Nuclei (%)” value [6] was 20% and 17% and the “Population Tubulin-Different-Phenotype (%)” value [6] was 48% and 76%. The “Total Cell Count” value [6] was 164 and 125.
